In the library only some 2.5% were active in any assay of this set; here they are far more common.
rCAG RNA binder = binders of r(CAG) RNA repeats, primary screen, biochemical, fluorescence | r(CAG) RNA repeat, TO-PRO-1 dye displacement fluorescence | inhibition, % at 3 µM | 1.3% of 370,000 active | AID 651821, 2012;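 active = inhibition above the plate cutoff, the mean of all test compounds on that plate plus 3 SD, cut at about 35% in these data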;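 also: 0% = DMSO alone and 100% = 100 µM mitoxantrone as full dye displacement; higher means more dye released from RNA so lower well fluorescence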
ABHD4 inh = ABHD4 inhibitors, primary screen, biochemical, fluorescence polarization, mouse | 0.54% of 370,000 active | (Lyso)-N-acylphosphatidylethanolamine lipase (Mus musculus), Q8VD66 | purified mABHD4, FP-Rh probe fluorescence polarization | AID 720543, 2013 | inhibition, % at 8.92 µM;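 active = inhibition exceeding the mean over every tested compound plus 3 SD, cut at about 30% in these data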;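 also: 0% = plate median of compound wells and 100% = S159A mutant with DMSO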
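system = mouse ABHD4 enzyme, wild type | medium = HEPES pH 7.0, NaCl, Pluronic buffer | also added = FP-Rh probe | incubation = Enzyme–compound pre-incubation 45 min, then probe 60 min, both 25 °C | technique = fluorescence polarization, excitation 525 nm, emission 598 nm, BODIPY TMR filters | controls = S159A mutant high control, sample median low control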
HTRA1 inhibitor = HTRA1 serine protease inhibitors, primary screen, biochemical, fluorescence polarization, HTS | recombinant HTRA1, FP-rhodamine activity-based probe | inhibition, % at 5.96 µM | 0.5% of 340,000 active | AID 504803, 2011; in the data active = inhibition above about 36%;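 also: 0% = enzyme with DMSO and 100% = wells lacking enzyme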
Target sequence (Q92743 whole entry, looked up): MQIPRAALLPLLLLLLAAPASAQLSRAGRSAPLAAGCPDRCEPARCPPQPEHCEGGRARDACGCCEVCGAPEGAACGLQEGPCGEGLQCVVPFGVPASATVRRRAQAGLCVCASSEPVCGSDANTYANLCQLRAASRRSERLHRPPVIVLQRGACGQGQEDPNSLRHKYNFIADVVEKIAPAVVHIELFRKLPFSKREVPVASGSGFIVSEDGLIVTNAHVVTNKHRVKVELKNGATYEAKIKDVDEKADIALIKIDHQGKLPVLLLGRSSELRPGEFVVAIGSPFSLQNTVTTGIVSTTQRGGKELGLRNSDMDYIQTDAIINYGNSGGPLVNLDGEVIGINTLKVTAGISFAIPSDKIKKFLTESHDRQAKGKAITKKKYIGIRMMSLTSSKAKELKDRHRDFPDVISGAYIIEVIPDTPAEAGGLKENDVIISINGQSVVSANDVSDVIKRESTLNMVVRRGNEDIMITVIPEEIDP
TCR CD3 inh = inhibitors of human TCR-CD3 interaction, primary screen, biochemical, fluorescence, TAMRA-labeled TCR probe | inhibition, % at 9.4 µM | AID 651800, 2012 | 0.37% of 360,000 active;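 also: recombinant mutant TCR 2C K166C tagged with TAMRA read by polarization; 0% = receptor in buffer alone and 100% = receptor with positive control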
SIAE inh = human SIAE inhibitors, primary screen, biochemical, fluorescence polarization, FP-Rh probe, 1536-well HTS; Sialate O-acetylesterase (Homo sapiens), Q9HAT2; SIAE FP-Rh probe binding; inhibition, % at 9.66 µM; 0.69% of 370,000 active; AID 1053197, 2014;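 active = inhibition above a cutoff: mean of compounds within the control limits plus 3 SD of those, cut at about 17% in these data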;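 also: 0% = plate median of compound wells and 100% = probe without SIAE protein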
HTRA1 inh conf = HTRA1 protease inhibitors, retest, confirmation, biochemical, fluorescence polarization; inhibition, % at 5.96 µM; 66% of 1,600 active; AID 540248, 2011; shares compounds with HTRA1 inhibitor; recombinant HTRA1, FP-rhodamine activity-based probe;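 active = mean inhibition over three repeats above a set limit taken from the earlier primary screen, cut at about 37% in these data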;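 also: 0% = HTRA1 with DMSO and 100% = wells lacking HTRA1; inhibitors block probe binding so polarization drops and inhibition rises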
BSA TAMRA ctr = compounds interfering with TAMRA-BSA probe, counter-screen for TCR-CD3 interaction inhibitor project, biochemical, fluorescence, TAMRA-labeled BSA; shares compounds with TCR CD3 inh; TAMRA-labeled BSA probe fluorescence counterscreen; inhibition, % at 9.4 µM; 10% of 1,200 active; in the data active = inhibition above about 23%;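 also: 0% = buffer low control and 100% = reference high control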
TCR-CD3 conf = TCR-CD3 interaction inhibitors, retest, confirmation, biochemical, fluorescence, TAMRA-labeled TCR probe. shares compounds with TCR CD3 inh. TAMRA-labeled TCR probe fluorescence binding assay. inhibition, % at 9.4 µM. 48% of 1,200 active
rCAG bind conf = small molecules binding CAG repeat RNA – biochemical, fluorescence, confirmation | inhibition, % at 3 µM | r(CAG) RNA repeat, TO-PRO-1 dye displacement fluorescence | 70% of 4,300 active | shares compounds with rCAG RNA binder;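 active = inhibition above a per-plate cutoff, the mean inhibition of sample wells plus 3 SD, cut at about 35% in these data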;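 also: loss of TO-PRO-1 fluorescence as compound displaces dye from 1x1 AA loop RNA; 0% = DMSO only wells and 100% = 100 µM mitoxantrone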
dCAG dye counter = displacement of TO-PRO-1 from CAG DNA duplex, counter-screen for rCAG RNA repeat binder project, biochemical, fluorescence, TO-PRO-1 dye, d(CAG) DNA oligo | shares compounds with rCAG RNA binder | d(CAG) DNA oligo TO-PRO-1 dye displacement | inhibition, % at 3 µM | 94% of 4,300 active;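 active = inhibition above its plate's cutoff, the mean test-well inhibition plus 3 SD, cut at about 4.8% in these data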;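 also: 0% = DNA dye mix with DMSO and 100% = 100 µM mitoxantrone; hits displace the dye from DNA and so lower well fluorescence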
mABHD4 conf = ABHD4 inhibitors, retest, confirmation, biochemical, fluorescence polarization, mouse. 55% of 1,800 active. shares compounds with ABHD4 inh. purified mABHD4, FP-Rh probe fluorescence polarization. inhibition, % at 8.92 µM;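 active = mean inhibition across replicates above the hit cutoff set in the primary screen, cut at about 30% in these data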;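 also: 0% = wild-type ABHD4 with DMSO and 100% = catalytically dead S159A mutant with DMSO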
SIAE confirm = human SIAE inhibitors, retest, confirmation, biochemical, fluorescence polarization, FP-Rh probe, triplicate | inhibition, % at 9.66 µM | SIAE FP-Rh activity-based probe | 13% of 2,300 active | shares compounds with SIAE inh;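 active = mean inhibition of the replicates above the hit cutoff set in the primary screen, cut at about 17% in these data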;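 also: 0% = SIAE with DMSO and probe and 100% = probe without SIAE; inhibitors lower polarization as more probe stays unbound to SIAE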
* = called active by the depositor; nt = no result shown. Rule as the data show it, unless noted: active = inhibition above about 19%; inactive = the rest.

SMILES	rCAG RNA binder	ABHD4 inh	HTRA1 inhibitor	TCR CD3 inh	SIAE inh	HTRA1 inh conf	mABHD4 conf	others
O=C(NNC(=O)C1CC1)c1cc(=O)[nH]c2ccccc12	1.4	-1.2	5.3	1.2	-0.8	nt	nt
O=[N+]([O-])c1ccccc1NC(=S)N/N=C/c1ccc(O)c(O)c1	36.7*	51.2*	80.2*	20.0*	8.4	73.1*	36.0*	BSA TAMRA ctr=-15.6;TCR-CD3 conf=19.6*;rCAG bind conf=43.3*;dCAG dye counter=22.7*
Cc1[nH]c(N=Nc2ccccc2)nc1N=Nc1ccccc1	5.4	45.4*	73.5*	2.7	2.0	74.5*	62.1*
CCC(CO)Oc1cc(NCc2ccc(O)cc2)c2ncn(C(C)C)c2c1 (stereo unspecified)	0.0	2.2	11.8	7.6	4.4	nt	nt
Cn1c(-c2ccc3c(c2)OCO3)cnc1NCc1cccc(O)c1	-1.2	7.6	5.9	7.2	6.2	nt	nt
Cc1cccc(NC(=S)NCc2ccc3c(c2)cc(C)n3C)c1C	10.2	30.3*	50.5*	-9.1	3.6	-0.7	-16.2
OCCN(Cc1ccccc1)C(=S)NC1CCCCC1	-6.2	5.2	-2.4	7.2	-1.0	nt	nt
Cc1ccnc(NC(=O)c2ccc3c(c2)C(=O)N(CC2CCCO2)C3=O)c1 (stereo unspecified)	-0.7	-4.9	-2.7	0.7	-0.1	nt	nt
Nc1ccc(Nc2nc3ccccc3[nH]2)cc1	11.6	31.1*	57.7*	-17.1	57.2*	65.8*	59.1*	SIAE confirm=57.6*
Oc1ccc(O)c(C=NNC(=S)NC2CC3CC2C2C=CCC32)c1 (stereo unspecified)	25.6	29.7*	46.8*	1.1	34.0*	72.8*	34.7*	SIAE confirm=39.2*
COc1cc(NC(=O)[C@@H](Cc2ccccc2)NC(=O)[C@H]2O[C@@H](n3ccc(=O)[nH]c3=O)[C@H](O)[C@@H]2O)cc(OC)c1OC	1.3	-0.6	nt	-2.0	-5.9	nt	nt
Cc1nc(-c2ccccc2)sc1C(=O)/C=C/c1ccc(Cl)cc1	6.1	-5.6	-12.0	-0.5	-4.3	nt	nt
O=C(Nc1ccc(O)cc1)/C(=C\C=C\c1ccccc1)NC(=O)c1ccccc1	6.6	-0.9	-7.5	-1.2	0.7	nt	nt
Cc1cc(-c2ccco2)n(CC(=O)O)n1	1.3	-5.0	4.1	1.1	-4.1	nt	nt
CCCCc1ccc(NC(=S)NCc2cccc(OC)c2)cc1	-1.8	-38.9	-30.7	-12.1	-5.1	nt	nt
O=C1C(Cl)=C(Nc2ccc3cn[nH]c3c2)C(=O)c2ccccc21	12.4	46.3*	46.8*	-1.9	18.4*	74.8*	53.8*	SIAE confirm=7.3
CCOc1ccc(C(=O)Nc2nc(C)cc(C)n2)cc1[N+](=O)[O-]	28.9	4.9	5.2	-6.7	-5.2	nt	nt
Cc1ccc(C(=O)NN2C(=O)/C(=C/c3cn(C)c4ccccc34)SC2=S)cc1	0.1	-1.2	-3.2	-3.4	-0.9	nt	nt
S=C(NCCCc1cnc[nH]1)NCCCN(Cc1ccccc1)c1ccc(Br)cn1	1.6	0.5	nt	-3.4	9.0	nt	nt
Cc1ccccc1NC(=O)c1cccc2c1-c1ccccc1C2=O	2.3	4.2	nt	nt	-1.2	nt	nt
CCCCC(=O)Nc1nc(C)c(-c2csc(Nc3cc(OC)ccc3OC)n2)s1	26.3	42.3*	38.9*	1.1	8.4	25.7	66.4*
CCOC(=O)C1CCN(C2=C(NS(=O)(=O)c3ccc(Br)cc3)C(=O)c3ccccc3C2=O)CC1	7.5	44.9*	47.2*	-9.3	19.1*	64.8*	63.3*
CC(C)CNS(=O)(=O)c1cc(C(=O)N2CC(C)OC(C)C2)c(Cl)cc1Cl (stereo unspecified)	-5.3	-1.3	1.8	0.7	-2.2	nt	nt
COc1ccc(OC)c(Nc2nc(-c3sc(NC(=O)CC(C)C)nc3C)cs2)c1	28.2	34.9*	37.1*	4.6	9.3	27.1	54.5*
CC(=Nc1ccccc1O)c1sc2ccccc2c1O	3.9	16.0	27.2	-3.4	4.8	nt	nt
SMILES	rCAG RNA binder	ABHD4 inh	HTRA1 inhibitor	TCR CD3 inh	SIAE inh	HTRA1 inh conf	mABHD4 conf	others
O=c1c(-c2ccc([N+](=O)[O-])cc2)coc2c(O)c(O)ccc12	7.9	42.2*	66.1*	16.0	-2.1	68.1*	22.1
CCN(CC(=O)Nc1c(F)cccc1F)C(=O)c1cccnc1SC	-3.5	-1.6	2.3	7.8	-2.4	nt	nt
CCOc1ccccc1N1Cc2cc(C)c(C)cc2C1	11.2	17.4	24.4	-1.7	5.5	nt	nt
COc1ccc(NS(=O)(=O)c2ccc3c(c2)[C@H]2C=CC[C@H]2[C@@H](c2ccc(C(=O)O)cc2)N3)cc1	95.5*	44.1*	56.5*	3.5	28.9*	52.8*	61.0*	rCAG bind conf=91.9*;dCAG dye counter=67.2*;SIAE confirm=20.1*
CNc1ccc(Br)cc(C(=O)/C=C/c2ccc3c(c2)OCO3)c1=O	32.8	39.7*	43.9*	17.8	10.6	13.2	43.8*
Cc1cccc(NC(=O)NCc2ccc3c(c2)cc(C)n3C)c1	22.3	41.7*	40.2*	34.1*	7.1	-6.5	-2.7	BSA TAMRA ctr=1.4;TCR-CD3 conf=8.3

Source: PubChem
